Measurements collected from several papers.
Each line is one published result; the experiments were not run side by side.
CHEK1: Serine/threonine-protein kinase Chk1 (CHEK1, Homo sapiens, UniProt O14757)
PRMT1: Protein arginine N-methyltransferase 1 (PRMT1, Homo sapiens, UniProt Q99873)
SLC6A3: Sodium-dependent dopamine transporter (SLC6A3, Homo sapiens, UniProt Q01959)
FGFR2: Fibroblast growth factor receptor 2 (FGFR2, Homo sapiens, UniProt P21802)

COCCNC(=O)Nc1ccc2nc(-c3cccs3)c(-c3cccs3)nc2c1 — IC50 (Acetyl-coenzyme A synthetase, cytoplasmic (ACSS2, Homo sapiens, UniProt Q9NR19); enzyme activity, inhibitor, absorbance): ~0.6 µM
OC1CCC(NCc2ccc3c(c2)Cc2c-3n[nH]c2-c2ccc[nH]2)CC1 (stereo not drawn) — IC50 (CHEK1; enzyme activity, inhibitor): 1.66 µM
C/C(=N\O)c1ccc(-c2cccc(O)c2)c(Cl)c1O — IC50 (Solute carrier family 2, facilitated glucose transporter member 1 (SLC2A1, Homo sapiens, UniProt P11166); transporter uptake, inhibitor, radiometric): 15.7 µM
C#CCNC(=N)NCCCSC[C@H]1O[C@@H](n2cnc3c(NCCCc4ccccc4)ncnc32)[C@H](O)[C@@H]1O — IC50 (PRMT1; enzyme activity, inhibitor, fluorescence): 2.09 µM
O=C(O)c1cnn2c(-c3cccc(C(F)(F)F)c3)ccnc12 — IC50 (Toll-like receptor 8 (TLR8, Homo sapiens, UniProt Q9NR97); reporter gene): > 20 µM
O=C(N[C@@H]1CC[C@@H](c2cccc(F)c2F)CN(CC(F)(F)F)C1=O)N1CCC(n2c(=O)[nH]c3ncccc32)CC1 — IC50 (ATP-binding cassette sub-family C member 4 (ABCC4, Homo sapiens, UniProt O15439); transporter uptake, inhibitor; HEK293; cell membranes): 42.4 µM
N=C(NCCCO)NCCCSC[C@H]1O[C@@H](n2cnc3c(NCCCc4ccccc4)ncnc32)[C@H](O)[C@@H]1O — IC50 (PRMT1; enzyme activity, inhibitor, fluorescence): 4.9 µM
Clc1ccc(C(c2ccccc2)c2nnnn2CCCCN2CCC(CCCc3ccccc3)CC2)cc1 (stereo not drawn) — IC50 (SLC6A3; transporter uptake, inhibitor): 0.331 µM
O=S(=O)(O)OC[C@H]1O[C@@](COS(=O)(=O)O)(O[C@H]2O[C@H](COS(=O)(=O)O)[C@@H](OS(=O)(=O)O)[C@H](OS(=O)(=O)O)[C@H]2OS(=O)(=O)O)[C@@H](OS(=O)(=O)O)[C@@H]1OS(=O)(=O)O — IC50 (Coagulation factor XI (F11, Homo sapiens, UniProt P03951); enzyme activity, inhibitor, absorbance; pH 7.4): > 4000 µM
Clc1ccc(C(c2ccccc2)c2nnnn2CCCN2CCC(CCCc3ccccc3)CC2)cc1 (stereo not drawn) — IC50 (SLC6A3; transporter uptake, inhibitor): 0.843 µM
O=C(O)c1ccc(-c2[nH]nc3c2Cc2cc(CNC4CCC(O)CC4)ccc2-3)o1 (stereo not drawn) — IC50 (CHEK1; enzyme activity, inhibitor): 1.56 µM
CNC(=O)c1cc2c(Oc3ccc(NC(=O)C4(C(=O)Nc5ccc(F)cc5)CC4)cc3)ccnc2cc1OC — IC50 (Discoidin domain-containing receptor 2 (DDR2, Homo sapiens, UniProt Q16832); enzyme activity, inhibitor, radiometric): 0.041 µM
COc1ccc(-c2ccccc2)cc1NS(=O)(=O)c1cc(Cl)cc(Cl)c1O — IC50 (ATP-citrate synthase (ACLY, Homo sapiens, UniProt P53396); enzyme activity, inhibitor): 0.46 µM
CSc1ccc(/C=C2/C(C)=C(CC(=O)O)c3cc(F)ccc32)cc1 — IC50 (Dual specificity calcium/calmodulin-dependent 3',5'-cyclic nucleotide phosphodiesterase 1C (PDE1C, Homo sapiens, UniProt Q14123); enzyme activity, inhibitor): > 100 µM
c1ccc(CCC2CCN(CCCn3nnnc3C(c3ccccc3)c3ccccc3)CC2)cc1 — IC50 (SLC6A3; transporter uptake, inhibitor): 0.726 µM
COc1ccc(CNc2c(CO)cnc3c(C4CC4)cc(C#N)cc23)cn1 — IC50 (cAMP and cAMP-inhibited cGMP 3',5'-cyclic phosphodiesterase 10A (PDE10A, Homo sapiens, UniProt Q9Y233); enzyme activity, inhibitor): > 10 µM
CC(C)n1nnc(-c2cc(O)cc(Nc3ncnn4ccc(CN5CCC(N)CC5)c34)c2)n1 — IC50 (AP2-associated protein kinase 1 (AAK1, Homo sapiens, UniProt Q2M2I8); enzyme activity, inhibitor): 0.0002 µM
COc1cc(-c2ccc3c(c2)Nc2ccc(NC(=O)c4cc[nH]n4)cc2NC3=O)ccc1[N+](=O)[O-] — IC50 (CHEK1; enzyme activity, inhibitor): 0.00906 µM
O=C1CSC(=S)N1NC(=S)SSC(=S)NN1C(=O)CSC1=S — IC50 (Tyrosine-protein phosphatase non-receptor type 22 (PTPN22, Homo sapiens, UniProt Q9Y2R2); enzyme activity, inhibitor, fluorescence; pH 6.5): 3 µM
CCOc1ccc2c(-c3cc(C)nc(Nc4cc(OC)cc(C(F)(F)F)c4)n3)cnn2n1 — IC50 (Dual specificity protein kinase CLK4 (CLK4, Homo sapiens, UniProt Q9HAZ1); enzyme activity, inhibitor): > 10 µM
Cc1ccc(NC(=O)c2ccc(C)c(C(F)(F)F)c2)cc1C#Cc1nn(C2CCC(O)CC2)c2ncnc(N)c12 (stereo not drawn) — IC50 (FGFR2; enzyme activity, inhibitor, radiometric): 0.04 µM
CCN(CC)C(=O)CC(c1ccc2c(c1)OCO2)c1c(O)cc(OC)cc1OC (stereo not drawn) — IC50 (Nuclear receptor ROR-gamma (Mus musculus, UniProt P51450); reporter gene): > 50 µM
Clc1ccc(C(c2ccccc2)c2nnnn2CCCCN2CCC(CCc3ccccc3)CC2)cc1 (stereo not drawn) — IC50 (SLC6A3; transporter uptake, inhibitor): 0.443 µM
COc1cc(-c2ccc3c(c2)Nc2ccc(NC(N)=O)cc2NC3=O)ccc1[N+](=O)[O-] — IC50 (CHEK1; enzyme activity, inhibitor): 0.00641 µM
Fc1ccc(C(c2ccc(F)cc2)c2nnnn2CCCCN2CCC(c3ccccc3)CC2)cc1 — IC50 (SLC6A3; transporter uptake, inhibitor): 0.0557 µM
Oc1ccc(-c2ccc(-c3[nH]nc4c3Cc3cc(O)ccc3-4)cc2)cc1 — IC50 (CHEK1; enzyme activity, inhibitor): 0.0059 µM
N=C(N)c1ccc(-c2ccc(-c3ccc(C(=N)N)nc3)o2)cc1 — IC50 (PRMT1; enzyme activity, inhibitor): 9.5 µM
OCc1ccc2c(c1)-c1n[nH]c(-c3ccc(-c4ccc(O)cc4)cc3)c1C2 — IC50 (CHEK1; enzyme activity, inhibitor): 0.0044 µM
Cc1cc(Nc2cc(CN3CCOCC3)c3nc(C)c(Cc4ccc(Cl)cc4F)n3n2)n[nH]1 — IC50 (FGFR2; enzyme activity, inhibitor, TR-FRET): 0.032 µM
COc1cc(-c2ccc(-c3[nH]nc4c3Cc3cc(CNC5CCC(O)CC5)ccc3-4)cc2)ccc1O (stereo not drawn) — IC50 (CHEK1; enzyme activity, inhibitor): 0.0594 µM
CC(=O)SCCNC(=O)CCNC(=O)[C@H](O)C(C)(C)COP(=O)(O)OP(=O)(O)OC[C@H]1O[C@@H](n2cnc3c(N)ncnc32)[C@H](O)[C@@H]1OP(=O)(O)O — IC50 (Pantothenate kinase 3 (PANK3, Homo sapiens, UniProt Q9H999); enzyme activity, inhibitor): 0.17 µM
COc1cc(-c2ccc3c(c2)Nc2ccc(N)cc2NC3=O)ccc1[N+](=O)[O-] — IC50 (CHEK1; enzyme activity, inhibitor): 0.0166 µM
COc1cc(N2CCN(C)CC2)ccc1Nc1ncc2c(n1)N(C)c1ccccc1C(=O)N2CC(F)(F)F — IC50 (Activated CDC42 kinase 1 (TNK2, Homo sapiens, UniProt Q07912); cell-free assay, TR-FRET): 5 µM
